Source: PubChem
Most compounds without a hit are left out; they make up all but 1.4% or so of the library.
HCV NS3 hel inh: inhibitors of HCV NS3 helicase, primary screen, biochemical, Cy5 molecular beacon fluorescence | NS3 helicase DNA unwinding | inhibition, % at 10.9 µM | actives 0.56% (n = 290,000) | AID 1800, 2009;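 active = inhibition above the mean of all tested compounds plus 3 SD, set per campaign, cut at about 35% in these data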;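 note: 0% = DMSO wells and 100% = thioflavine S control wells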
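System: NS3 helicase fragment of HCV / Schedule: 1 h at 25 °C / Control set: DMSO alone as 0% and 110 µM thioflavine S as 100% / Reagent: Cy5/quencher beacon DNA duplex and ATP to start / Technique: Cy5 fluorescence / Replication: singlicate / Evaluation: % inhibition of end-to-start signal ratio versus controls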
EBNA-1 inhibitor: EBNA-1 DNA-binding inhibitors, primary screen, biochemical, fluorescence polarization; inhibition, % at 14.8 µM; actives 0.34% (n = 300,000); AID 1950, 2009; in the data active = inhibition above about 28%
UBC9 SUMO inh: inhibitors of in vitro SUMOylation cascade, primary screen, biochemical, HTRF, uHTS; actives 0.36% (n = 290,000); SUMO-conjugating enzyme UBC9 (Homo sapiens), P63279; HTRF SUMOylation assay, SAE1/SAE2 + UBC9; inhibition, % at 35 µM; in the data active = inhibition above about 50%, passing the limit was not always enough
Target sequence (P63279 whole entry, looked up): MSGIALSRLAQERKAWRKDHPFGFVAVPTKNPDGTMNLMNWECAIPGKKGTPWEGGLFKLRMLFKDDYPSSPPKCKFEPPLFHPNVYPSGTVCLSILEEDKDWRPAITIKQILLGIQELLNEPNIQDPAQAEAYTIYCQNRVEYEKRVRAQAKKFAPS
HCV core dimer: inhibitors of HCV core protein dimerization, primary screen, biochemical, TR-FRET, high-throughput. TR-FRET GST/Flag-core106 dimerization, 1536-well. actives 0.33% (n = 300,000). AID 1899, 2009. inhibition, % at 5 µM;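 active = inhibition above the mean of all tested compounds plus 3 SD, set per screening campaign, cut at about 45% in these data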
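Assay system: GST-tagged and Flag-tagged HCV core protein residues 1-106 / Times: compound-protein-antibody incubation 4 h at 22.5 °C / Signal: time-resolved FRET, ex 340 nm, em 617 and 671 nm / Evaluation: % inhibition based on acceptor/donor emission ratio / Benchmarks: wells lacking GST-core106 and wells with excess unlabelled core106 / Repeats: singlicate, one well per compound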
ZTA counter: blocks Epstein-Barr virus ZTA, an EBNA-1 counter-screen; actives 0.15% (n = 320,000); ZTA-DNA binding, fluorescence polarization; P03206; AID 2234; inhibition, % at 11 µM; in the data active = inhibition above about 33%
Target sequence (P03206 whole entry, looked up): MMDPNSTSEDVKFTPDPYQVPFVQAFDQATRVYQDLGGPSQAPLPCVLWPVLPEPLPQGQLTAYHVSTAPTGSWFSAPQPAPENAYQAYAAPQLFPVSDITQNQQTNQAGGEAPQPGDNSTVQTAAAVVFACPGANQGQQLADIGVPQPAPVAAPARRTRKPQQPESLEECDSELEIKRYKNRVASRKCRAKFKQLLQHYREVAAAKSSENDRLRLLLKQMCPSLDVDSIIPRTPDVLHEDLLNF
NS3 hel confirm: HCV NS3 helicase inhibitors, retest, confirmation, biochemical, Cy5 molecular beacon fluorescence, triplicate. NS3 helicase DNA unwinding. inhibition, % at 10.9 µM. AID 1943, 2009. actives 31% (n = 1,600). shares compounds with HCV NS3 hel inh;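 active = inhibition above the mean of all tested compounds plus 3 SD, cutoff set per campaign, cut at about 36% in these data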
FID counter trip: compounds displacing fluorescent DNA intercalator, artefact control for HCV NS3 helicase inhibitor project, biochemical, FID fluorescence, triplicate. shares compounds with HCV NS3 hel inh. DNA fluorescent intercalator displacement. inhibition, % at 7.9 µM. actives 4% (n = 1,600); in the data active = inhibition above about 37%;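 note: 0% = vehicle and 100% = reference compound; higher means more displacement of ethidium bromide from the DNA hairpin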
FID counter DR: compounds displacing fluorescent intercalator from DNA, dose response, counter-screen for HCV NS3 helicase inhibitor project, biochemical, fluorescence; 120 tested, under 10 active; IC50, µM; AID 2172, 2009; shares compounds with HCV NS3 hel inh; fluorescent intercalator displacement from DNA; call rule not given here
Active calls of the source: *; x = no result shown.

SMILES	HCV NS3 hel inh	EBNA-1 inhibitor	UBC9 SUMO inh	HCV core dimer	ZTA counter	NS3 hel confirm	FID counter trip	others
O=C(N/N=C/c1cc([N+](=O)[O-])ccc1O)c1cccc2ccccc12	40.2*	-1.9	-60.9	3.9	-3.3	-24.9	2.7
CC(=O)c1sc2ccccc2c1OC(=O)c1ccco1	45.3*	-0.7	4.5	-9.2	-18.3	4.0	3.6
COc1ccc(-n2c(C)cc(/C=C3/SC(=S)N(C)C3=O)c2C)cc1	2.2	-5.5	21.4	-7.9	1.6	x	x
O=C(CSc1ncn(-c2ccccc2)n1)Nc1nc(-c2ccccc2)cs1	-14.3	16.2	-10.1	0.3	0.2	x	x
OC1OC[C@@H](O)[C@H](O)[C@H]1O (stereo partly drawn)	x	0.0	x	-4.6	-15.2	x	x
CCCOc1ccc(-c2nc(SCc3ccccc3)[nH]c(=O)c2C#N)cc1OC	36.5*	17.3	34.1	21.6	11.2	90.8*	-14.5	FID counter DR=>79.4
Cc1ccccc1NC(=S)NCCSc1ccc(Cl)cc1	78.3*	-6.9	1.4	1.2	-1.8	6.1	-0.8
Cc1ccccc1CC(=O)Nc1cccnc1	1.1	-15.3	3.8	-6.5	-23.4	x	x
O=C(NCc1ccco1)C1Cc2ccccc2CN1C(=O)c1ccco1 (stereo not drawn)	10.7	-5.7	-0.8	16.2	-8.4	x	x
COc1cc2cc(CCOC(=O)c3ccco3)oc(=O)c2cc1OC	x	x	x	x	6.1	x	x
Cc1cc(/C=C2\SC(=S)NC2=O)c(C)n1C1CC1	76.2*	0.5	-12.1	-6.3	-24.6	36.4*	28.0
COc1ccc(Cn2c(SCc3cc(C)ccc3C)nc3cc(OC)c(OC)cc3c2=N)cc1	-81.8	-6.0	-37.9	-3.6	12.1	x	x
COc1cc(NC(=O)C(=O)NNC(=O)C2CCCCC2)c(OC)cc1Cl	36.0*	-2.4	16.8	-5.4	0.6	-12.4	-8.2
O=C(Nc1ccc2nc(-c3cccs3)[nH]c2c1)c1cccs1	8.7	-6.4	21.9	-5.6	-11.7	x	x
COc1ccc(CNC(=O)CN(c2ccc(OC)cc2)S(=O)(=O)c2c(C)[nH]c(=O)[nH]c2=O)cc1	7.7	2.8	15.7	-10.7	-6.3	x	x
COc1ccc(/C=N\NC(=O)c2ccccc2)cc1COc1ccc(F)cc1	46.1*	-7.2	7.1	2.3	-16.2	-11.9	-35.0
CC1CCCCC1NC(=O)COc1ncnc2sccc12 (stereo not drawn)	x	x	x	x	-8.1	x	x
Cn1c(=O)c2c(nc(NCc3ccccc3)n2C)n(C)c1=O	1.0	10.8	5.8	3.5	21.9	x	x
Cc1c(NC(=O)c2nn3c(C(F)(F)F)cc(-c4ccccc4)nc3c2Cl)c(=O)n(-c2ccccc2)n1C	36.8*	15.4	1.1	-1.0	9.2	-13.8	-33.9
COc1cc(/C=C2/C(=O)NN(c3ccc(Cl)cc3)C2=O)cc(Br)c1O	22.7	-11.5	-8.8	-6.3	11.7	x	x
CCOc1ccc(NC(=O)CN(C)Cc2ccc3c(c2)OCO3)cc1S(=O)(=O)N1CCCC1	x	x	x	x	2.7	x	x
CC(=O)Oc1ccc(C(=O)Nc2cccc(-c3nnc(-c4ccco4)o3)c2)cc1	51.5*	1.3	10.2	7.0	1.4	16.5	-19.6
C#CCN1C(=O)S/C(=C\c2ccc(-c3ccc(Cl)c(C(=O)O)c3)o2)C1=O	40.1*	5.6	13.2	-8.6	11.0	55.5*	-14.1
CCOC(=O)/C(=C/c1c[nH]c2ccccc12)NC(C)=O	-1.1	-13.1	-37.4	-9.2	-11.5	x	x
CCOc1ccc(S(=O)(=O)N/N=C(\C)C2CCCCC2)cc1	43.0*	7.8	-0.9	-6.0	8.2	-2.5	8.7
SMILES	HCV NS3 hel inh	EBNA-1 inhibitor	UBC9 SUMO inh	HCV core dimer	ZTA counter	NS3 hel confirm	FID counter trip	others
O=C1C(=O)N(c2ccccn2)C(c2ccc(Br)cc2)/C1=C(/O)c1ccc(Br)cc1 (stereo not drawn)	72.7*	x	22.2	x	x	84.8*	-28.1
O=C(NCc1ccco1)c1ccc(N2CCCCC2)c([N+](=O)[O-])c1	49.6*	3.6	21.8	0.6	1.2	-8.9	-10.6
c1ccc2c(-c3cn4ccccc4n3)c[nH]c2c1	-2.9	-4.8	12.2	-4.7	1.5	x	x
Cc1cc(C)c(C)c(S(=O)(=O)N2CCC(C(=O)NCCCN3CCCC3=O)CC2)c1C	x	x	x	x	-4.1	x	x
COc1ccc(OC)c(NC(=O)CSc2ccc(-c3ccco3)nn2)c1	44.6*	7.3	33.8	43.2	-10.6	-20.4	-12.8
Cc1cnc(C(=O)OCC(=O)c2ccc(Br)s2)cn1	x	-2.0	x	14.1	2.4	x	x
COc1cc(CC(=O)N(C)CC(=O)Nc2ccc(Cl)c(C(F)(F)F)c2)cc(OC)c1OC	-14.1	2.7	11.0	-3.0	-9.4	x	x
CC1=CN2C(=N)/C(=C/c3ccc([N+](=O)[O-])o3)C(=O)N=C2S1	50.7*	9.5	-2.9	-2.4	15.0	53.1*	12.1	FID counter DR=>79.4
Cc1cccc(CSc2nc3sc(C)c(C)c3c(=O)n2Cc2ccco2)c1	39.2*	1.7	9.0	2.2	0.6	-8.7	7.4
O=C(N/N=C/c1cc(Br)cc(Br)c1O)c1ccncc1	14.4	-14.6	x	-12.4	-1.7	x	x
Cc1cc(N2C(=O)C(=O)/C(=C(/O)c3ccc(F)cc3)C2c2cccc(Br)c2)no1 (stereo not drawn)	37.6*	5.1	26.5	-0.4	5.3	64.2*	-20.3
O=C1NC(c2ccccc2)=C(c2nc3ccccc3s2)C(c2ccccc2)N1 (stereo not drawn)	38.7*	1.4	6.2	8.0	-5.1	-4.8	-13.3
O=C(/C=C/c1ccco1)NC(=S)Nc1cccc(C(=O)O)c1	52.1*	4.7	33.9	9.3	20.8	30.1	10.8
CCOC(=O)/C=C(C)\C=C\c1c[nH]c2ccccc12	45.4*	-1.0	-8.3	-3.3	4.6	2.4	10.0
O=C(c1cc2ccccc2o1)N1CCN(c2ccccn2)CC1	2.5	-1.0	9.8	-2.1	-0.3	x	x
O=C(Nc1nc2c(Cl)cccc2s1)C1CC1	1.8	9.8	5.1	-2.8	16.7	x	x
N#C/C(=C\c1cccs1)C(=O)c1ccccc1Cl	40.5*	16.6	21.5	-1.9	5.2	-26.4	7.1
CCCCc1nc(N2CCN(C(=O)c3ccco3)CC2)c(C#N)c2c1CCCC2	15.9	10.9	0.3	0.3	-5.2	x	x
COc1ccc(CCNC(=O)c2cc(-c3ccco3)nc3ccccc23)cc1	53.3*	-2.8	14.8	64.7*	3.2	6.6	-16.9
Cc1cc(/C=C2\C(=N)N3N=C(C(C)C)SC3=NC2=O)c(C)n1-c1ccccc1	51.4*	-10.5	6.8	13.6	-16.7	-0.9	2.4
